Data on 15 compounds can be found in PMC11143523 (Acta Pharmaceutica Sinica. B, 2024).

One series has as its target T1, APC‒Asef (Homo sapiens, UniProt P25054).
T1 sequence (P25054 303-739): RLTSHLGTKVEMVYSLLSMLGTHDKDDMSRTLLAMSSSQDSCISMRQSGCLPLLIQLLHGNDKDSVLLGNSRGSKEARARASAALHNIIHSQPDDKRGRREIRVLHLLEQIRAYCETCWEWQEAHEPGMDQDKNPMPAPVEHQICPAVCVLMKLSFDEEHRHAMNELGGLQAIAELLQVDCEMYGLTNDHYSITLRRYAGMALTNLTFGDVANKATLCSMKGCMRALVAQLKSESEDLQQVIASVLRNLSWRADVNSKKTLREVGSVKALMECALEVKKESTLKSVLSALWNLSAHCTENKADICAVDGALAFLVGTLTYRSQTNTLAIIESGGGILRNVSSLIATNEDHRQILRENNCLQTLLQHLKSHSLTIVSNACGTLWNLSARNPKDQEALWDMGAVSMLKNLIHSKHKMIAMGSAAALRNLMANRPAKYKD
The series is described as follows: Fluorescence-polarization. The conditions noted are these: for inhibition at 400 µM: read-out: Inhibitory activity (inhibition rate %), at 400 μmol/L. The format is binding.

Series [1] has as its system SW480 cells. The series can be described thus: Transwell migration assay. The format is cell-based. Conditions: 20 μmol/L, 72 h. Summed up:
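SW480 cells seeded at 1.5 × 10⁵ per insert in serum-free medium, with complete medium below. Test compound (20 μmol/L) or DMSO added to both chambers for 72 h. Nonmigrated cells swabbed off; migrated cells crystal-violet stained and counted. Counts normalized to DMSO-treated mean, n = 3 independent experiments, mean ± SD.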

For series [2], the target named is T2, APC‒Asef interaction (Homo sapiens, UniProt P25054).
T2 sequence (P25054 303-876): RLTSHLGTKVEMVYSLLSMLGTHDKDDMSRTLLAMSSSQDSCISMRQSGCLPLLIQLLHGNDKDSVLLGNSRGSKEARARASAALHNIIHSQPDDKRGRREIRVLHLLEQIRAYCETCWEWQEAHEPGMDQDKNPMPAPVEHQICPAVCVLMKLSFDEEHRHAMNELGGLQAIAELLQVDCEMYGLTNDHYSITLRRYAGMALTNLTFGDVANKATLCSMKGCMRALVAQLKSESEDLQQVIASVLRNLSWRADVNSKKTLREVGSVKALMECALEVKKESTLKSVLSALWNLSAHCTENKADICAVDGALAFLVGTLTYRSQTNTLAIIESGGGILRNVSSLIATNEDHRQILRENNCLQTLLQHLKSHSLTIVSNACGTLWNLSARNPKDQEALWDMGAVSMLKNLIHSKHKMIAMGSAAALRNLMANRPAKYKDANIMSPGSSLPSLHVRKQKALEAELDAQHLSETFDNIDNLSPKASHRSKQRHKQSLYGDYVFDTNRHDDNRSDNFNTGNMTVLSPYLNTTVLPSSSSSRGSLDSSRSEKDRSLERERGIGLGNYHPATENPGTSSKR
The series can be described thus: Co-IP of exogenous HA-APC and FLAG-Asef in treated HEK293T cells. The class given is cell-based. The conditions noted are these: 20 μmol/L, 48 h. Summed up: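 HEK293T cells transfected with HA-APC (303‒876) and Flag-Asef plasmids, then exposed to test compound at 20 μmol/L or DMSO for 48 h. Cells lysed in 0.3% NP-40 buffer (50 mmol/L Tris-HCl pH 7.5, 150 mmol/L NaCl, PMSF, NaF, Na₃VO₄, protease inhibitors). Lysate incubated with anti-FLAG magnetic beads 3 h at 4 °C. Bound protein eluted by boiling 10 min at 95 °C in loading buffer.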

Series [3] addresses T2, APC‒Asef interaction. The series is described as follows: Co-IP of APC‒Asef in drug-treated HEK293T cell lysates. The format is biochemical. Conditions: AT46 0.2, 1 or 5 μmol/L, 2 h.
Series [4] is described as follows: Pharmacokinetic study in mice. The class given is in vivo. The conditions noted are these: male, BALB/c, mouse, plasma, ip, 1 mg/kg. In a few lines:
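Male BALB/c mice (n = 3/group) dosed once i.p. at 1 mg/kg (5 mL/kg) in DMSO:Cremophor EL:10% HP-β-CD in saline (2:8:90). Blood taken from dorsal metatarsal vein predose and at 0.083–48 h. Plasma obtained by centrifugation at 4000 × g, 5 min, 4 °C. Analysed by LC‒MS/MS on C18 column with acetonitrile/water/0.1% formic acid gradient, negative MRM mode.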

In series [5] the test system is SW480 cells. The series can be described thus: Wound healing assay. The conditions noted are these: 20 μmol/L, 48 h. The format is cell-based. In a few lines: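 SW480 cells (1 × 10⁶) grown to confluence at 37 °C, 5% CO₂, then scratched and PBS-washed. Cells cultured in 1% FBS medium with test compound (20 μmol/L) or DMSO. Wound imaged at scratching and after 48 h. Migration expressed relative to DMSO group, mean ± SD of n = 3 independent experiments.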

For series [6], the system named is SW480 cells. The series can be described thus: Cell cytotoxicity assay. Conditions: 20 μmol/L, 48 h. The format is cell-based.
The mark [7] stands for this setting: IC50 ± SD, FP competition assay, three independent experiments.

Values joined by “and” are separate entries in the source; they are usually repeats but may differ in a detail not shown here. Identical values can stand only once. Square brackets hold non-standard residues; d marks the D form. Peptide text beside a SMILES is read from it. * marks the point of attachment. Ala(cPent) = N[C@@H](CC1CCCC1)C(=O)O; Cbz = O=C(OCc1ccccc1)*

With `CC(C)C[C@H](NC(=O)[C@H](CO)NC(=O)[C@H](CCC(=O)O)NC(=O)c1ccncn1)C(=O)NCCc1ccccc1` [AT3], on APC‒Asef (setting [7]), the IC50 (commonly the point on the concentration scale where inhibition reaches its midpoint) came to 323 µM. Besides, at APC‒Asef, the inhibition at 400 µM worked out at 54.6 ± 2%.

Turning to `CC(C)C[C@H](NC(=O)[C@H](CO)NC(=O)[C@H](CCC(=O)O)NC(=O)c1ccncn1)C(=O)NCC=Cc1ccccc1` [AT4], at APC‒Asef (at 400 μmol/L), the “Inhibitory activity (inhibition rate %)” value is given as 13.1 ± 0.7%. In addition, on APC‒Asef, the inhibition at 400 µM was 13%.

`CC(C)C[C@H](NC(=O)[C@H](CC1CC1)NC(=O)[C@H](CCC(=O)O)NC(=O)c1ccncn1)C(=O)NC1CC1c1ccccc1` (stereo partly drawn) [AT7]: the IC50 on APC‒Asef (setting [7]) was determined as 61.3 ± 7.2 µM.

For `CC(C)C[C@H](NC(=O)[C@H](CC1CCCCC1)NC(=O)[C@H](CCC(=O)O)NC(=O)c1ccncn1)C(=O)NC1CC1c1ccccc1` (stereo partly drawn) [AT8], the 50% inhibitory concentration (IC50) on APC‒Asef (setting [7]) amounted to 168 ± 9.5 µM.

With `CC(C)C[C@H](NC(=O)[C@H](Cc1ccccc1)NC(=O)[C@H](CCC(=O)O)NC(=O)c1ccncn1)C(=O)NC1CC1c1ccccc1` (stereo partly drawn) [AT9], the IC50 on APC‒Asef (setting [7]) worked out at 95.4 ± 7.5 µM.

`CC(C)C[C@H](NC(=O)[C@H](Cc1ccc2ccccc2c1)NC(=O)[C@H](CCC(=O)O)NC(=O)c1ccncn1)C(=O)NC1CC1c1ccccc1` (stereo partly drawn) [AT10]: the IC50 on APC‒Asef (setting [7]) is 9.3 µM and 9.34 µM. In addition, the “fold increase in potency over AT6” value at APC‒Asef (from FP IC50) came to 2 fold.

Turning to `CSc1nccc(C(=O)N[C@@H](CCC(=O)O)C(=O)N[C@@H](Cc2ccc3ccccc3c2)C(=O)N[C@@H](CC(C)C)C(=O)NC2CC2c2ccccc2)n1` (stereo partly drawn) [AT38], the IC50 at APC‒Asef (pIC50, test set, Table 3, pIC50 = ‒Log [IC50 (μmol/L) × 10^−6]) was 0.708 µM.

The compound `CSc1nccc(C(=O)N[C@@H](CC(=O)O)C(=O)N[C@@H](Cc2ccc3ccccc3c2)C(=O)N[C@@H](CC(C)C)C(=O)NC2CC2c2ccccc2)n1` (stereo partly drawn) [AT41] yielded an IC50 at APC‒Asef (setting [7]) of 19.3 ± 0.58 µM.

`CSc1nccc(C(=O)N[C@@H](CCC(=O)O)C(=O)N[C@@H](CC2CCCCC2)C(=O)N[C@@H](CC(C)C)C(=O)NC2CC2c2ccccc2)n1` (stereo partly drawn) [AT42]: at APC‒Asef (setting [7]), the concentration for half-maximal inhibition (IC50) is 33 µM and 33.1 µM.

At APC‒Asef (setting [7]), `CSc1nccc(C(=O)N[C@@H](CCC(=O)O)C(=O)N[C@H](Cc2ccc3ccccc3c2)C(=O)N[C@@H](CC(C)C)C(=O)NC2CC2c2ccccc2)n1` (stereo partly drawn) [AT43] showed an IC50 of 127 ± 6.6 µM.

In turn, `CSc1nccc(C(=O)N[C@@H](CCC(=O)O)C(=O)N[C@@H](Cc2ccc3ccccc3c2)C(=O)N[C@@H](CC(C)C)C(=O)N[C@@H]2C[C@H]2c2ccccc2)n1` [AT44] showed an IC50 on APC‒Asef (setting [7]) of 0.48 ± 0.07 µM.

Compound `CSc1nccc(C(=O)N[C@@H](CCC(=O)O)C(=O)N[C@@H](Cc2ccc3ccccc3c2)C(=O)N[C@@H](CC(C)C)C(=O)N[C@H]2C[C@@H]2c2ccccc2)n1` [AT45] displayed an IC50 on APC‒Asef (setting [7]) of 8.61 ± 0.12 µM.

In the case of `CSc1ncc(Br)c(C(=O)N[C@@H](CCC(=O)O)C(=O)N[C@@H](Cc2ccc3ccccc3c2)C(=O)N[C@@H](CC(C)C)C(=O)N[C@@H]2C[C@H]2c2ccccc2)n1` [AT46], the “migration of SW480 cells, Transwell” value with SW480 cells [1] is on record as “no inhibition”. Also, the “disruption of APC‒Asef interaction (Co-IP)” value (“disruption” below) on APC‒Asef interaction [2] is on record as “no disrupting effect on the APC‒Asef interaction in the cell model”. Moreover, the “disruption” value on APC‒Asef interaction [3] is “dose-dependently attenuated the APC‒Asef interaction in cell lysates”. Further, the IC50 on APC‒Asef (setting [7]) was 0.11 ± 0.003 µM. The “fold increase in potency over parental MAI-400” value on APC‒Asef (from FP IC50) amounted to 24 fold. In series [4], the AUC(0-t) – broadly, the area under the concentration-time curve up to a stated or last time point – is 124 ± 18.4 ng·h/mL; the highest level (Cmax) was 60.8 ± 5.65 ng/mL; the MRT (commonly the average time that molecules of a dose stay in the body) was determined as 1.96 ± 0.58 h; the Tmax (commonly the time from dosing to the highest level) came to 0.83 ± 0.29 h. Also, the half-life (as a rule, the time in which the quantity being followed falls by half) in series [4] is 1.2 ± 0.5 h. For the same compound, the “migration of SW480 cells, wound healing” value in the series with SW480 cells [5] is recorded as “no inhibition”. In the series with SW480 cells [6], the “survival ability (proliferative viability) of SW480 cells, CCK-8” value is recorded as “did not damage the survival ability of SW480 cells”.

For `CSc1ncc(Br)c(C(=O)N[C@@H](CCC(=O)OC(C)(C)C)C(=O)N[C@@H](Cc2ccc3ccccc3c2)C(=O)N[C@@H](CC(C)C)C(=O)N[C@@H]2C[C@H]2c2ccccc2)n1` [AT47], the “migration of SW480 cells, Transwell” value in the series with SW480 cells [1] is reported as “suppressed the migration of SW480 cells”. On APC‒Asef interaction [2], the “disruption” value is “notably diminished APC‒Asef PPI”. For the same compound, on APC‒Asef, the inhibition at 400 µM was determined as 24.4%. In series [4], the AUC(0-t) is 4800 ± 868 ng·h/mL; the Cmax – broadly, the maximum level reached in the sampled fluid or tissue – was found to be 1460 ± 119 ng/mL; the MRT was found to be 4.97 ± 1.49 h; the Tmax is 1.67 ± 0.58 h. The compound further gave a half-life in series [4] of 11.8 ± 5.7 h. In addition, in the series on SW480 cells [5], the “migration of SW480 cells, wound healing” value is reported as “inhibited the migration of SW480 cells”. The “survival ability (proliferative viability) of SW480 cells, CCK-8” value with SW480 cells [6] was “did not damage the survival ability of SW480 cells”.

As to `C[C@H](NC(=O)OCc1ccccc1)C(=O)NCC(=O)N[C@@H](CCC(=O)O)C(=O)N[C@@H](C)C(=O)N[C@@H](CC1CCCC1)C(=O)N[C@@H](Cc1ccc(O)cc1)C(=O)N[C@@H](CCC(=O)O)C(N)=O` [MAI-203, reference compound] (Cbz-AGEA[Ala(cPent)]YE-NH2; N-terminus and C-terminus assumed), in series [4], the AUC(0-t) came to 52.4 ± 6.07 ng·h/mL, the Cmax was 101 ± 25 ng/mL, the MRT is 0.43 ± 0.07 h and the Tmax was found to be 0.25 h. The compound also showed a half-life in series [4] of 0.24 ± 0.06 h.
